Source: PubChem BioAssay
Calls of active or inactive are those of the source.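 The calls were made as follows, unless noted: active = Her2 level under about 52% in both replicate screens, with viability over 70% of control (limit read from the data); inconclusive = Her2 under the limit in one screen only, or viability under 70%; inactive = Her2 level above the set limit.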

Key:
[1] = Her2 expression decrease, cell viability multiplex – SKBR3 breast tumor cells, AlphaScreen, ATP viability, primary screen (AID 461); details: SKBR3 Her2 protein level, 18-24 h, measured here: SKBR3 viability, ATP luminescence, at 10 µM;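 as to Her2 level: lower value means less Her2 protein in the cells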;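 as to viability: percent of carrier control wells set as 100% viability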
[2] = target: Receptor tyrosine-protein kinase erbB-2 (Homo sapiens) (UniProt P04626); experiment: as above; details: 18-24 h, at 10 µM, stronger effect = lower value
Chain of Receptor tyrosine-protein kinase erbB-2 (Homo sapiens) (P04626 whole entry, looked up): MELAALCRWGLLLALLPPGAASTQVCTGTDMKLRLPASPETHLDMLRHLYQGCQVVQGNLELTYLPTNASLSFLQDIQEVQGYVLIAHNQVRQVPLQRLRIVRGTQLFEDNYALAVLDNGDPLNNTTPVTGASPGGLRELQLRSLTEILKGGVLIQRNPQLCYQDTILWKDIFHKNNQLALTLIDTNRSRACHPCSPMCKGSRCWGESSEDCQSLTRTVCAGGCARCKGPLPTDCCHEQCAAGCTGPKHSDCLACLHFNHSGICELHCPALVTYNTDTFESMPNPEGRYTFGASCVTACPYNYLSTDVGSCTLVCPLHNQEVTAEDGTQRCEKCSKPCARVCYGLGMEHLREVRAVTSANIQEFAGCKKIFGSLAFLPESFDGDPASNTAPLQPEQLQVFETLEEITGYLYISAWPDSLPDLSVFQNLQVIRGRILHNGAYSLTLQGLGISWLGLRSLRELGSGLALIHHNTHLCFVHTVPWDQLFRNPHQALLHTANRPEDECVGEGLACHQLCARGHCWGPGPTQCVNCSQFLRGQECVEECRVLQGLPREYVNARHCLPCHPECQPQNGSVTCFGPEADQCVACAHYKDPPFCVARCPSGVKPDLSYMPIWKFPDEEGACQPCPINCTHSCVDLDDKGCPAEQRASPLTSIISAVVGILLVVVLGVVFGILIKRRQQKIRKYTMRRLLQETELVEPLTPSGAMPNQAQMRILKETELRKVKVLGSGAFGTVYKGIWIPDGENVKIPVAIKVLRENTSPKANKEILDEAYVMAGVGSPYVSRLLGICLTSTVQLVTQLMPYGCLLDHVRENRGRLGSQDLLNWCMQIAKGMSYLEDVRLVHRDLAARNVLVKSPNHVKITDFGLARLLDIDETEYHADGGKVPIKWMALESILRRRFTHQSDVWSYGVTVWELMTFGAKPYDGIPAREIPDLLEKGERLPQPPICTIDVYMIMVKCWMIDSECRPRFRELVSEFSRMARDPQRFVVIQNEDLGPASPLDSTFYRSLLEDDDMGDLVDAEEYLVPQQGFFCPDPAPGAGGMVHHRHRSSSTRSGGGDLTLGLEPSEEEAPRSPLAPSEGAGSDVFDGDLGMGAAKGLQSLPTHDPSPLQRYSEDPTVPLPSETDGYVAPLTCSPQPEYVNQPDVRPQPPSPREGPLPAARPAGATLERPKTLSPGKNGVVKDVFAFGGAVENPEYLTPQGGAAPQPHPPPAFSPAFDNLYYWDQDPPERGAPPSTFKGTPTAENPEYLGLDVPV

[3] = reduced viability of SK-BR-3 breast cancer cells – cell-based, 24 h, human, pilot screen (AID 572;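 active = viability at or below 10% of carrier control in both of two separate runs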;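 also: compound exposure lasted between 18 and 24 h rather than exactly 24 h; 100% = carrier-treated control wells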); details: SK-BR-3 viability, CellTiter-Glo luminescence, at 10 µM, stronger effect = lower value
[4] = H69AR cell proliferation blockers – human, duplicate replicates, primary screen (AID 580;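 active = viability at or under a set limit in both replicates, limit being median viability minus 3 SD, cut at about 48% in these data, passing the limit was not always enough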;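 also: 100% = mean luminescence of untreated wells and 0% = no signal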); details: H69AR lung tumor cells viability, ATP luminescence, 72 h; at 10 µM; stronger effect = lower value
[5] = MRP1 drug-resistance reversers in H69AR cells – cell-based, doxorubicin co-treatment, pilot screen (AID 601;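 active = viability loss from added drug above about 55%, and viability with drug at most 40%, in both replicates, limit read from the data, passing the limit was not always enough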); details: CellTiter-Glo, 72 h, at 10 µM; for differential viability (reversal): stronger effect = higher value
[6] = yeast transport mutant growth inhibition pilot in 384-well plates, post-Golgi transport modulator project (AID 636; in the data active = inhibition above about 31%); details: absorbance 615 nm, about 18 h, stronger effect = higher value
[7] = growth suppression of yeast trafficking mutant, preliminary HTS, modulators of trafficking downstream of Golgi apparatus project, 1536-format plate, OD 615 nm (AID 637; in the data active = inhibition above about 30%); details: yeast transport mutant growth, absorbance 615 nm, 18 h; stronger effect = higher value
[8] = HUVEC growth inhibition – cell-based, human, primary screen (AID 575;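 active = viability at or below 30% in both replicate assays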;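 also: 100% = median of untreated cell wells with 0.1% DMSO on each plate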); details: HUVEC proliferation, CellTiter-Glo luminescence, 72 h; at 10 µM; stronger effect = lower value
Summary of the method: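 Timing: 72 h treatment at 37 °C; material: HUVEC primary cells; technique: CellTiter-Glo luminescence measuring cellular ATP; controls: vehicle and MePR control wells; measure: percent of median DMSO-control luminescence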

[9] = H69AR cells + 2 uM doxorubicin, measured here: viability with 2 uM doxorubicin, stronger effect = lower value
[10] = H69AR cells, compound alone cytotoxicity

Structure (SMILES) | viability [1] [%] | Her2 level [2] | viability [3] | viability [4] | differential viability (reversal) ([5]; H69AR cells + 2 uM doxorubicin) | viability [5, 9] [%] | viability [5, 10] [%] | inhibition [6] | inhibition [7] | viability [8]
COc1ccccc1NC(=O)NCCCN1CCN(c2cccc(Cl)c2)CC1 | 77 | 70.5% (inactive) | 77% (inactive) | 72.6% (inactive) | -14.3% (inactive) | 86.8 | 72.6 | 4.4% (inactive) | -7.7% (inactive) | 
CCn1c2ccccc2c2cc(NC(=O)Cc3ccc(S(=O)(=O)N4CCOCC4)s3)ccc21 | 83 | 76.5% (inactive) | 83% (inactive) |  | -10.1% (inactive) | 60.2 | 50.1 | -1.84% (inactive) | -2.73% (inactive) | 9.02% (active)
Cc1ccc(CNC(=O)c2coc(=O)c3ccccc23)o1 | 93.5 | 81% (inactive) | 93.5% (inactive) |  | -24.6% (inactive) | 67 | 42.4 | -0.53% (inactive) | -5.82% (inactive) | 81.8% (inactive)
Cc1ccc(O)c(-c2cc3ccccc3[nH]2)c1 | 105 | 87% (inactive) | 105% (inactive) | 70.2% (inactive) | 11.1% (inactive) | 59.2 | 70.2 | -8.92% (inactive) | 0.33% (inactive) | 
CC(C)C[C@H]1C(=O)N2CCC[C@H]2[C@]2(O)O[C@](NC(=O)[C@@H]3C=C4c5cccc6[nH]c(Br)c(c56)CC4N(C)C3)(C(C)C)C(=O)N12 (stereo partly specified) | 138 | 71% (inactive) | 138% (inactive) | 84.2% (inactive) | 11.8% (inactive) | 72.4 | 84.2 |  |  | 
CCOC(=O)C1=C(N)c2ccccc2CC1C(C)C (stereo unspecified) | 85.5 | 78% (inactive) | 85.5% (inactive) | 72% (inactive) | -4.15% (inactive) | 76.1 | 72 | -5.34% (inactive) | -1.9% (inactive) | 
O=C(CN1CCC(c2nc3ccccc3s2)CC1)NCc1cccs1 | 110 | 91% (inactive) | 110% (inactive) | 85.3% (inactive) | -3.33% (inactive) | 88.6 | 85.3 | -0.8% (inactive) | 6.72% (inactive) | 
Oc1c(Cl)cc(Cl)c2c1NCCC2 | 71.5 | 65% (inactive) | 71.5% (inactive) | 68.8% (inactive) | -11.9% (inactive) | 80.7 | 68.8 | -2.63% (inactive) | -2.7% (inactive) | 
N#C/C(=C(/O)COC(=O)CCC1CCCCC1)c1nc2ccccc2[nH]1 | 126 | 31% (active) | 126% (inactive) | 38.1% (active) | -9.79% (inactive) | 47.9 | 38.1 | -4.8% (inactive) | 2.3% (inactive) | 
COc1cc(-c2noc(-c3ccccc3C(=O)NCc3ccco3)n2)cc(OC)c1OC | 79 | 72.5% (inactive) | 79% (inactive) |  | -6.29% (inactive) | 65.2 | 59 | -5.14% (inactive) | 1.11% (inactive) | 55.6% (inactive)
CS(=O)(=O)c1ncc(Cl)c(C(=O)Nc2ccc(N3CCOCC3)cc2)n1 | 201 | 8% (active) | 201% (inactive) | 0.715% (active) | 0.355% (inactive) | 0.36 | 0.715 | -4.21% (inactive) | 3.65% (inactive) | 
Cc1ccc(C)c(-c2nc3ccc(N)cc3[nH]2)c1 | 122 | 101% (inactive) | 122% (inactive) |  | -15.6% (inactive) | 68.3 | 52.8 | -6.35% (inactive) | 5.67% (inactive) | 68.3% (inactive)
COc1cccc(-c2nnc3sc(C4CCCCC4)nn23)c1 | 83 | 53.5% (active) | 83% (inactive) | 63.4% (inactive) | 29.9% (inactive) | 33.5 | 63.4 | -1.58% (inactive) | 11% (inactive) | 
CC(C)Cn1c(N)c(C(=O)NCc2cccs2)c2nc3ccccc3nc21 | 77 | 101% (inactive) | 77% (inactive) | 12% (active) | -5.04% (inactive) | 17.1 | 12 | 24.3% (inactive) | 12.1% (inactive) | 
Cc1csc2ncc(C(=O)Nc3ccccc3Cl)c(=O)n12 | 87.5 | 86% (inactive) | 87.5% (inactive) |  | 3.82% (inactive) | 44.5 | 48.3 | -4.13% (inactive) | 4.5% (inactive) | 66.8% (inactive)
COc1ccc(-c2nc(N)nc(C)c2Oc2ccccc2Br)c(O)c1 | 96 | 74% (inactive) | 96% (inactive) | 5.08% (active) | -12.7% (inactive) | 17.8 | 5.08 | -4.34% (inactive) | 57.6% (active) | 
Nc1nonc1C(=O)NCCNCc1cc(Br)ccc1OCc1ccccc1F | 97.5 | 78.5% (inactive) | 97.5% (inactive) | 66.8% (inactive) | -1.58% (inactive) | 68.4 | 66.8 | -5.87% (inactive) | -6.13% (inactive) | 
